This note sets out measurements from ChEMBL document CHEMBL2034956, “Bioactive diterpenes from Callicarpa longissima” (J Nat Prod, 2012).

Format in all cases: functional, cell-based
The nature of experiment [1]: Antiinflammatory activity in human neutrophils assessed as inhibition of FMLP/CB-induced superoxide-anion generation incubated for 5 mins prior to FMLP/CB-challenge measured after 10 mins by spectrophotometry. Conditions: Neutrophil. The method in brief: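 Human neutrophils isolated by dextran sedimentation and Ficoll centrifugation. Superoxide anion measured as superoxide dismutase-inhibitable reduction of ferricytochrome c.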

The nature of experiment [2]: Antiinflammatory activity in human neutrophils assessed as inhibition of FMLP/CB-induced elastase release using Meo-Suc-Ala-Ala-Pro-Val-p-nitroanilide as substrate incubated for 5 mins prior to FMLP/CB-challenge by spectrophotometry. Conditions: Neutrophil. The method in brief: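 Human neutrophils isolated by dextran sedimentation and Ficoll centrifugation before elastase release measurement.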

Another experiment relates to PC-3. Kind of experiment: Antiproliferative activity against human PC3 cells after 48 hrs by SRB assay. The settings on record: PC-3, 48 h. The method in brief:
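Cells seeded in RPMI 1640 with 5% fetal bovine serum at 37 °C, 5% CO2. After 24 h, two plates per line TCA-fixed as time-zero reference. Compound added, then 48 h further incubation at 37 °C. Cold TCA fixation, 0.4% w/v sulforhodamine B in 1% acetic acid for 10 min, acetic acid washes, dye solubilized in 10 mM Trizma base, absorbance 515 nm. IC50 is 50% absorbance reduction versus untreated cells.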
(In SRB staining, fixed cells bind dye roughly in proportion to their protein.)

Values after ≈ are worked out from the molar mass of the structure shown. Bounds are passed on as bounds.

As a reminder, the IC50 is the point on the concentration scale where inhibition reaches its midpoint. For `C=C1CC[C@H]2C(C)(C)C(=O)CC[C@]2(C)[C@H]1CC/C(C)=C/C(=O)O`, the IC50 is 9.31 µg/mL (≈ 29.2 µM) in experiment [1], more than 10 µg/mL in experiment [2] and more than 10 µg/mL in the experiment on PC-3.
In the case of `C=C1C[C@@H](O)[C@H]2C(C)(C)CCC[C@]2(C)[C@H]1CC/C(C)=C/C(=O)O`, the IC50 in experiment [1] and in experiment [2] was more than 10 µg/mL throughout.
With `COc1ccc(-c2oc3cc(OC)c(OC)c(O)c3c(=O)c2OC)cc1`, the IC50 in experiment [1] and in experiment [2] was more than 10 µg/mL in each case.
As to `C=C(C)[C@@H]1CCC2=C[C@]3(C(C)C)CC[C@]2(OO3)[C@@]1(C)CCC(=O)O` (relative stereo), the IC50 in experiment [1] was 3.14 µg/mL (≈ 9.39 µM); in experiment [2], 4.66 µg/mL (≈ 13.9 µM); with PC-3, more than 10 µg/mL.
Turning to `C=C(C)[C@@H]1CCC2=C[C@](O)(C(C)C)CC[C@@]23OC(=O)CC[C@@]13C` (relative stereo), the concentration for half-maximal inhibition (IC50) in experiment [1] and in experiment [2] was more than 10 µg/mL each time.
For the molecule `CC(C)c1ccc2c(c1)CC[C@@H](C(C)(C)O)[C@]2(C)CCC(=O)O` (relative stereo), the IC50 in experiment [1] and in experiment [2] was more than 10 µg/mL throughout.
Turning to `COc1ccc(-c2oc3cc(OC)c(OC)c(O)c3c(=O)c2OC)cc1OC` [ARTEMETIN], the IC50 in experiment [1] and in experiment [2] was more than 10 µg/mL throughout.
Turning to `CC1=CC(=O)[C@H]2C(C)(C)CCC[C@]2(C)[C@H]1CC/C(C)=C/C(=O)O` [CALLILONGISIN D], the IC50 was 5.09 µg/mL (≈ 16 µM) in experiment [1], more than 10 µg/mL in experiment [2] and more than 10 µg/mL in the experiment with PC-3.
On to `C[C@H]1[C@H](C)CC[C@]2(C(=O)O)CC[C@]3(C)C(=CC[C@@H]4[C@@]5(C)CC[C@H](O)C(C)(C)[C@@H]5CC[C@]43C)[C@H]12` [URSOLIC ACID], for which the IC50 in experiment [1] is 2.79 µg/mL (≈ 6.11 µM); in experiment [2], 5.21 µg/mL (≈ 11.4 µM); in the experiment on PC-3, more than 10 µg/mL.
